Assay [1] deals with Histamine H3 receptor (Rattus norvegicus) (UniProt Q9QYN8). Briefly: Agonistic activity, Histamine H3 receptor dependent activation of G-proteins with GTP gamma-[35S] autoradiography of rat cortical tissue sections. at 10e-5 M conc.;no response above basal. The format is functional. The essentials:
(§1)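 Rat brain tissue sections were incubated with the test compound at the stated concentrations together with GTPγ[35S], then washed and dried. Film autoradiograms were digitized and quantified against [14C] standards. Responses were read from cerebral cortex and striatum, four animals per region, with cerebellum (no H3 receptors) as a nonspecific-effect control.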

For assay [2] the target is unchanged. Briefly: Agonistic activity, Histamine H3 receptor dependent activation of G-proteins with GTP gamma-[35S] autoradiography of rat striatal tissue sections. at 10e-5 M conc.;no response above basal. In kind it is functional. The essentials: as §1
The target is the same in assay [3]. To be noted: filed as antagonist; 10e-5 M.
The target is the same in assay [4]. Particulars: filed as antagonist, 10e-6 M.
Assay [5] has the same target. To be noted: Striatum, 10e-5 M.
Assay [6] has the same target. To be noted: Striatum, filed as antagonist, 10e-6 M.
In assay [7] the target is T1, Histamine H3 receptor (Rattus norvegicus, UniProt Q9QYN8). Briefly: Binding affinity of compound against Histamine H3 receptor. The gist of the method: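 Displacement of the radioligand [3H]R-(α)-methylhistamine from the histamine H3 receptor in an in vitro receptor binding assay.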
The target of assay [8] is Histamine H3 receptor (Rattus norvegicus) (UniProt Q9QYN8). The assay is described as follows: Agonistic activity, Histamine H3 receptor dependent activation of G-proteins with GTP gamma-[35S] autoradiography of rat cortical tissue sections. at 10e-5 M conc; maximal response. In kind it is functional. Particulars: filed as agonist. The essentials: as §1
Assay [9] has the same target. Briefly: Agonistic activity, Histamine H3 receptor dependent activation of G-proteins with GTP gamma-[35S] autoradiography of rat striatal tissue sections. at 10e-5 M conc.; maximal response. To be noted: filed as agonist. In kind it is functional. The gist of the method:
as §1

Assay [10] shares this target. The assay is described as follows: Binding affinity for Histamine H3 receptor. The essentials:
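Affinity for the H3 receptor measured in an in vitro binding assay by displacement of the radioligand [3H]R-(α)-methylhistamine.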

The target is the same in assay [11]. To be noted: filed as antagonist; 10e-5 M. This is another data set of the same source.
The target is the same in assay [12]. Particulars: Striatum; filed as antagonist; 10e-5 M.
For assay [13] the target is unchanged. To be noted: 10e-8 M.
Assay [14] shares this target. Particulars: Striatum; 10e-8 M.
Assay [15] shares this target. Briefly: Agonistic activity, Histamine H3 receptor dependent activation of G-proteins with GTP gamma-[35S] autoradiography of rat cortical tissue sections. at 10e-5 M conc.; maximal response. In kind it is functional. To be noted: filed as agonist. The gist of the method: as §1
Assay [16] has the same target. Particulars: filed as agonist; 10e-5 M.
Assay [17] shares this target. To be noted: filed as antagonist; 10e-6 M.
For assay [18] the target is unchanged. To be noted: filed as antagonist; 10e-8 M.
Assay [19] has the same target. Particulars: Striatum; filed as antagonist; 10e-8 M.
Assay [20] has the same target. The assay is described as follows: Agonistic activity, Histamine H3 receptor dependent activation of G-proteins with GTP gamma-[35S] autoradiography of rat striatal tissue sections. at 10e-5 M conc.; half-maximal response. The format is functional. Particulars: filed as partial agonist. The gist of the method: as §1
Assay [21] has the same target. Briefly: Agonistic activity, Histamine H3 receptor dependent activation of G-proteins with GTP gamma-[35S] autoradiography of rat cortical tissue sections. at 10e-5 M conc.; half-maximal response. The format is functional. To be noted: filed as partial agonist. The gist of the method: as §1
Assay [22] shares this target. Particulars: filed as antagonist.
For assay [23] the target is unchanged. Particulars: filed as antagonist; 10e-6 M. This is another data set of the same source.
Assay [24] shares this target. To be noted: filed as antagonist. This is another data set of the same source.
The target is the same in assay [25]. To be noted: Striatum; filed as antagonist; 10e-6 M.
For assay [26] the target is unchanged. The assay is described as follows: Agonistic activity, Histamine H3 receptor dependent activation of G-proteins with GTP gamma-[35S] autoradiography of rat cortical tissue sections. at 10e-5 M conc.; weak response (between half-maximal and basal. In kind it is functional. Particulars: filed as partial agonist. The essentials:
as §1

Assay [27] concerns the target T1, Histamine H3 receptor. The assay is described as follows: PKi was measured by Histamine H3 receptor binding assay (N-alpha-MeHA) on rat cerebral cortex. The format is tissue-based. The gist of the method: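 Affinity measured by displacement of the radioligand [3H]R-(α)-methylhistamine in an in vitro H3-receptor binding assay.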
Assay [28] deals with Histamine H3 receptor (Rattus norvegicus) (UniProt Q9QYN8). Briefly: Agonistic activity, H3-receptor dependent activation of G-proteins with GTP gamma-[35S] autoradiography of rat striatal tissue sections. at 10e-5 M conc.; maximal response. The format is functional. Particulars: filed as agonist. The essentials: as §1
Assay [29] shares this target. The assay is described as follows: Agonistic activity, H3-receptor dependent activation of G-proteins with GTP gamma-[35S] autoradiography of rat cortical tissue sections. at 10e-5 M conc.; maximal response. To be noted: filed as agonist. The format is functional. The gist of the method: as §1

Active and inactive are the calls of the source. No cut-off for these calls is given here. Some results are limits rather than exact numbers.

T1 sequence (Q9QYN8 whole entry): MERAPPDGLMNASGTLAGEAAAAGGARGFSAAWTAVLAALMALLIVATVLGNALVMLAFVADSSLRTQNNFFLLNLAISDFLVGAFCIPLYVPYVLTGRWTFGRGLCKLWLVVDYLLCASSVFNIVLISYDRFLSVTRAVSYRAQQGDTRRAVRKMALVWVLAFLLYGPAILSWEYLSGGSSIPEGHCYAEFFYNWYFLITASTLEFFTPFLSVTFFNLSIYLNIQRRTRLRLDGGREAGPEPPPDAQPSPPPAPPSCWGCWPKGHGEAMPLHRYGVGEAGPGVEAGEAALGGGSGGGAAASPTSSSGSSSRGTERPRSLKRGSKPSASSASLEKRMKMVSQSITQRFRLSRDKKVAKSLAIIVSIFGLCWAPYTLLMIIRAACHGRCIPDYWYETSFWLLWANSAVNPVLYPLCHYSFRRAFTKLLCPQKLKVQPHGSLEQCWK
Sequence of Histamine H3 receptor (Rattus norvegicus) (Q9QYN8 whole entry): as above

With `N[C@H](COCc1ccc(I)cc1)Cc1c[nH]cn1`, the Agonistic activity entry in [1] and in assay [2] was “inactive” in each case.
Turning to `NCCc1c[nH]cn1.N[C@@H](COCc1ccc(Br)cc1)Cc1c[nH]cn1`, the Antagonist activity entry was “Partial antagonist” in assay [3], “Antagonist” in assay [4], “Partial agonist” in [5] and “Antagonist” in assay [6].
Broadly, the Ki is a measure of affinity in units of concentration, obtained from inhibition or displacement. Low readings indicate higher affinity, high ones lower affinity. On Histamine H3 receptor [7], `N[C@H]1C[C@@H]1c1c[nH]cn1` [VUF-5297] showed a Ki of 25.1 nM.
For `N[C@@H](COCC1CCCCC1)Cc1c[nH]cn1`, the Agonistic activity result in assay [8] and in [9] was “Agonist” each time.
Take `C[C@@H]1NCC[C@H]1c1c[nH]cn1`: in assay [10], the pD2 was 7.1.
Take `NCCc1c[nH]cn1.N[C@@H](COCC1CCCCC1)Cc1c[nH]cn1`: the Antagonist activity entry in [11], in assay [4], in assay [12] and in [6] was “Antagonist” each time.
`NCCc1c[nH]cn1.N[C@@H](COCc1ccc(I)cc1)Cc1c[nH]cn1`: the Antagonist activity entry in [3] is “Partial antagonist”; in assay [4], “Antagonist”; in assay [5] (filed as antagonist), “Partial agonist”; in [6], “Antagonist”.
Turning to `Ic1ccc(COCCCc2c[nH]cn2)cc1.NCCc1c[nH]cn1`, the Antagonist activity result in assay [13] and in [14] was “inactive” each time.
At Histamine H3 receptor [7], `N[C@@H](Cc1ccccc1)C(=O)NCCc1c[nH]cn1` had a Ki of 100 nM. That is a sub-micromolar value.
`CNCCc1cnc[nH]1` returned a pD2 in assay [10] of 7.7.
Turning to `C[C@H](N)[C@@H](C)c1c[nH]cn1`, in assay [10], the pD2 turned out to be 6.5.
Turning to `N[C@H](COCC1CCCCC1)Cc1c[nH]cn1`, the Agonistic activity result in assay [9] and in assay [15] was “Agonist” throughout.
In the case of `NCCc1c[nH]cn1`, the Agonistic activity result in assay [9] and in assay [15] was “Agonist” each time. In addition, the pD2 in assay [10] was 7.2. Further, the Agonist activity result in [16] is “Agonist”. Also, in assay [17], the Antagonist activity entry was “Antagonist”.
Take `NCCc1c[nH]cn1.N[C@H](COCC1CCCCC1)Cc1c[nH]cn1`: the Antagonist activity result in assay [11], in assay [4], in assay [12] and in [6] was “Antagonist” each time.
As for `N[C@H](/C=C/[C@@H]1C[C@H]1c1c[nH]cn1)CC1CCCCC1`, on Histamine H3 receptor [7], affinity was put at a Ki of 0.398 nM.
In turn, `N[C@H](/C=C\[C@@H]1C[C@H]1c1c[nH]cn1)CC1CCCCC1` showed an inhibitory constant (Ki) at Histamine H3 receptor [7] of 100 nM.
`CC(C)(C)CCC#C[C@@H]1C[C@H]1c1c[nH]cn1` [CIPRALISANT] registered a pD2 in assay [10] of 8.5. Further, the affinity on Histamine H3 receptor [7], expressed as Ki, was 0.126 nM.
Turning to `NCCc1c[nH]cn1.S=C(NC1CCCCC1)N1CCC(c2c[nH]cn2)CC1`, the Antagonist activity result in [18] was “Agonist”; in assay [19] it was “Antagonist”.
As for `N[C@H](COCc1ccc(Br)cc1)Cc1c[nH]cn1`, the Agonistic activity result in [20] and in assay [21] was “Partial agonist” in each case.
As to `NCCc1c[nH]cn1.N[C@H](COCc1ccc(I)cc1)Cc1c[nH]cn1`, the Antagonist activity entry in assay [22], in assay [23], in assay [24] and in assay [25] was “Partial antagonist” in each case.
`c1nc(CC2CCNCC2)c[nH]1` returned a pD2 in [10] of 8.
Still for that read-out and setting: next, `C[C@H]1NCC[C@@H]1c1c[nH]cn1`: 7.1.
Turning to `N[C@@H](Cc1ccccc1)C(=O)N[C@H]1C[C@@H]1c1c[nH]cn1`, the affinity at Histamine H3 receptor [7] corresponds to a Ki of 20 nM.
On to `N[C@H](COCc1ccccc1)Cc1c[nH]cn1`, for which the Agonistic activity result in assay [26] and in [20] was “Partial agonist” throughout.
As for `N[C@@H](COCc1ccccc1)Cc1c[nH]cn1`, the Agonistic activity entry in assay [1] and in assay [2] was “inactive” throughout.
`N[C@@H](Cc1ccccc1)C(=O)N[C@@H]1C[C@H]1c1c[nH]cn1`: the pD2 in [10] was 8.7.
In turn, `c1ccc(COCCCc2c[nH]cn2)cc1` [PROXYFAN] had a Ki at Histamine H3 receptor [27] of 5.01 nM. In other words, the single-digit nanomolar range.
As for `NCCCCCc1c[nH]cn1`, the Agonistic activity entry in [28] and in [29] was “Agonist” each time.
`N[C@@H](COCc1ccc(I)cc1)Cc1c[nH]cn1`: the Agonistic activity result in assay [1] and in assay [2] was “inactive” throughout.
Compound `N[C@H](Cc1ccccc1)C(=O)NCCc1c[nH]cn1` had a Ki at Histamine H3 receptor [7] of over 10000 nM.
Compound `N[C@@H]1C[C@H]1c1cnc[nH]1` [VUF-5296] showed a Ki at Histamine H3 receptor [7] of 3.16 nM.
As for `NCCc1c[nH]cn1.N[C@H](COCc1ccccc1)Cc1c[nH]cn1`, the Antagonist activity entry in [11], in assay [4], in assay [12] and in [6] was “Antagonist” each time.
Take `NCCc1c[nH]cn1.N[C@@H](COCc1ccccc1)Cc1c[nH]cn1`: the Antagonist activity result in [11], in [4], in assay [12] and in assay [6] was “Antagonist” in each case.
The compound `N=C(N)CCCc1c[nH]cn1` came in with a pD2 in assay [10] of 9.
Consider `NCCc1c[nH]cn1.N[C@H](COCc1ccc(Br)cc1)Cc1c[nH]cn1`, for which the Antagonist activity entry was “Partial antagonist” in assay [3], “Antagonist” in assay [4], “Partial agonist” in assay [5] and “Antagonist” in assay [6].
Consider `N=C(N)SCCc1c[nH]cn1`, for which the pD2 in assay [10] was 8.1.
As for `C[C@H](c1c[nH]cn1)[C@@H](C)N`, the pD2 in assay [10] was determined as 8.5.
In assay [10], `C[C@@H](N)Cc1c[nH]cn1` gave a pD2 of 8.4.
On to `N=C(NCc1ccc(Cl)cc1)SCCCc1c[nH]cn1.NCCc1c[nH]cn1`, for which the Antagonist activity result in assay [13] and in assay [14] was “inactive” throughout.
On to `N[C@@H](COCc1ccc(Br)cc1)Cc1c[nH]cn1`, for which the Agonistic activity result in [20] and in assay [21] was “Partial agonist” in each case.
